In ChEMBL document CHEMBL1136963, “Sesterterpenes as tubulin tyrosine ligase inhibitors. First insight of structure-activity relationships and discovery of new lead” (J Med Chem, 2009):
The source made the active and inactive calls. The rule behind the calls is not given here.

What was measured:
Albumin = Albumin (Bos taurus, UniProt P02769); experiment: Binding affinity to bovine serum albumin by surface plasmon resonance; type: ADME; settings: cattle, isolated protein
Outline: (§1)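 Biacore SPR. TTL and BSA each amine-coupled (100 µg/mL in 10 mM sodium acetate, pH 5.0) to 8-12 kRU, with an unmodified reference surface. Running buffer 10 mM NaH2PO4, 150 mM NaCl, 0.5% DMSO, pH 7.4. Five-point 2-fold series, typically 0.05-10 µM, in triplicate. 25 °C, 50 µL/min, 60 s association, 200 s dissociation. Double-referenced. KD fitted from at least 10 curves.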

Tubulin--tyrosine ligase = target: T1, Tubulin--tyrosine ligase (Homo sapiens, UniProt Q8NG68); experiment: Binding affinity to TTL by surface plasmon resonance; outline: as §1
T1 sequence (Q8NG68 whole entry): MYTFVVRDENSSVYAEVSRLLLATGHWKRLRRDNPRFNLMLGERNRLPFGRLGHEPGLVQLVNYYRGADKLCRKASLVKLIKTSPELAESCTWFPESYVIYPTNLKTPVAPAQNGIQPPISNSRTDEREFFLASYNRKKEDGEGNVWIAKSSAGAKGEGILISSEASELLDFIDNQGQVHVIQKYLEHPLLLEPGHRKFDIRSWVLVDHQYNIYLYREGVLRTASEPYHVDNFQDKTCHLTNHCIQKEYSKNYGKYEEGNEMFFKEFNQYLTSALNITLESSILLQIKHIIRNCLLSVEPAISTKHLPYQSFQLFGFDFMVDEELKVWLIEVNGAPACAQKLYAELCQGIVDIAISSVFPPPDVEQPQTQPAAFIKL

MCF7 = experiment: Cytotoxicity against human MCF7 cells up to >100 uM after 24 to 48 hrs by MTT assay; type: functional, cell-based
HEK293 = experiment: Cytotoxicity against HEK293 cells up to >100 uM after 24 to 48 hrs by MTT assay; type: functional, cell-based; settings: Homo sapiens
J774.A1 = experiment: Cytotoxicity against mouse J774A1 cells up to >100 uM after 24 to 48 hrs by MTT assay; type: functional, cell-based
[1] = target: T2, Tubulin--tyrosine ligase (Homo sapiens) (UniProt Q8NG68); experiment: Inhibition of TTL in human MCF7 cells assessed as increase in delta2-tubulin level at 100 uM after 24 to 48 hrs by Western blot; type: cell-based
T2 sequence (whole entry): T1 sequence (Q8NG68 whole entry)
Outline: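 MCF-7 cells were grown in DMEM with 10% FBS at 37 °C, 5% CO2, seeded at 4 × 10^5 per well, and treated 24 h later with or without 100 µM compound for 24 and 48 h. NP-40 lysates (20 µg protein, Bradford) were run on 10% SDS-PAGE and blotted. Membranes were probed overnight at 4 °C with rabbit polyclonal anti-Δ2-α-tubulin.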

Sequence of Albumin (P02769 whole entry): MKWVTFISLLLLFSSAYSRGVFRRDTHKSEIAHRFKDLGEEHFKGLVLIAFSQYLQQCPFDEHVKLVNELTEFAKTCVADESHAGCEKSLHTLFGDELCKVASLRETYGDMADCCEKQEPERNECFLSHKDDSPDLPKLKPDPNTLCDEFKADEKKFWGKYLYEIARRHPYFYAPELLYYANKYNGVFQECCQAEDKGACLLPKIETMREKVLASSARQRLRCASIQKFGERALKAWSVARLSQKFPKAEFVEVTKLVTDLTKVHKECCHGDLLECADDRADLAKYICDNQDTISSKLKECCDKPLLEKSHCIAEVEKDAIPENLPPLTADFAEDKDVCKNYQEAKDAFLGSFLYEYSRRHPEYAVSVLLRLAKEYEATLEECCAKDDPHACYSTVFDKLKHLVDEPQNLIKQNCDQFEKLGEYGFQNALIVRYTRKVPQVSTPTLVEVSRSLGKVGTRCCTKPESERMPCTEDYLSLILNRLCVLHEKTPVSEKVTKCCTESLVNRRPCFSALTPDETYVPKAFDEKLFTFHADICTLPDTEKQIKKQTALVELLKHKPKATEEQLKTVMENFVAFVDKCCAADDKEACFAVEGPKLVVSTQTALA

SMILES | Activity (Albumin) | Kd (Tubulin--tyrosine ligase) | Activity (MCF7) | Activity (HEK293) | Activity (J774.A1) | Activity [1]
CC1=CC(=O)O/C1=C\C=C(/C)CC[C@@H]1[C@@]2(C)CCC[C@@]3(C)C(=O)O[C@@H](C[C@@]1(C)O)[C@H]23 | Not Active | 150 nM | inactive | inactive | inactive | 
CC1=CC(=O)O[C@@H]1[C@@H](O)/C=C(\C)CC[C@@H]1[C@@]2(C)CCC[C@@]3(C)CO[C@@H](C[C@@]1(C)O)[C@@H]32 | Not Active |  | inactive | inactive | inactive | 
C=C1C[C@@H]2OC[C@]3(C)CCC[C@](C)([C@H]1CC/C(C)=C/C[C@H]1OC(=O)C=C1C)[C@@H]23 | Not Active | 8700 nM | inactive | inactive | inactive | 
CC1=CC(=O)O/C1=C\C=C(/C)CC[C@@H]1[C@@]2(C)CCC[C@@](C)(C(=O)O)[C@@H]2[C@@H](O)C[C@@]1(C)O | Not Active | 93 nM | inactive | inactive | inactive | 
CC1=CC(=O)O[C@@H]1[C@@H](O)/C=C(\C)CC[C@@H]1[C@@]2(C)CCC[C@@](C)(CO)[C@@H]2[C@@H](O)C[C@@]1(C)O | Not Active | 4700 nM | inactive | inactive | inactive | 
CC1=CC(=O)O[C@@H]1[C@@H](O)/C=C(\C)CC[C@@H]1[C@@]2(C)CCC[C@@]3(C)C(=O)O[C@@H](C[C@@]1(C)O)[C@H]23 | Not Active |  | inactive | inactive | inactive | Active
CCO[C@H]1O[C@H]2C[C@@](C)(O)[C@H](CC/C(C)=C/C[C@H]3OC(=O)C=C3C)[C@@]3(C)CCC[C@]1(C)[C@H]23 | Not Active | 73 nM | inactive | inactive | inactive | 
CC1=CC(=O)O/C1=C\C=C(/C)CC[C@@H]1[C@@]2(C)CCC[C@@](C)(CO)[C@@H]2[C@@H](O)C[C@@]1(C)O | Not Active | 110 nM | inactive | inactive | inactive | 
CC1=CC(=O)O[C@@H]1[C@@H](O)/C=C(\C)CC[C@@H]1[C@@]2(C)CCC[C@]3(C)[C@@H]2[C@H](C[C@@]1(C)O)O[C@@H]3O | Not Active | 210000 nM | inactive | inactive | inactive | Active
C=C(CC[C@@H]1[C@@]2(C)CCC[C@@](C)(CO)[C@@H]2[C@@H](O)C[C@@]1(C)O)[C@@H](O)[C@@H](O)C1OC(=O)C=C1C (stereo in doubt; 23) [listing 1 of 2 here] |  |  | inactive | inactive | inactive | 
CC1=CC(=O)O[C@@H]1[C@@H](O)/C=C(\C)CC[C@@H]1[C@@]2(C)CCC[C@@](C)(C(=O)O)[C@@H]2[C@@H](O)C[C@@]1(C)O | Not Active | 3000 nM | inactive | inactive | inactive | 
COC(=O)[C@]1(C)CCC[C@@]2(C)[C@H]1[C@@H](O)C[C@@](C)(O)[C@@H]2CC/C(C)=C/[C@H](O)[C@H]1OC(=O)C=C1C | Not Active | 6200 nM | inactive | inactive | inactive | 
C=C1C[C@H](O)[C@H]2[C@](C)(CO)CCC[C@]2(C)[C@H]1CC/C(C)=C/[C@H](O)[C@H]1OC(=O)C=C1C | Not Active | 2000 nM | inactive | inactive | inactive | 
CC1=CC(=O)O[C@@H]1[C@@H](O)/C=C(\C)CC[C@@H]1[C@@]2(C)CCC[C@@](C)(C=O)[C@@H]2[C@@H](O)C[C@@]1(C)O | Not Active | 3000 nM | inactive | inactive | inactive | 
CC1=CC(=O)O[C@@H]1C/C=C(\C)CC[C@@H]1[C@@]2(C)CCC[C@@](C)(CO)[C@@H]2[C@@H](O)C[C@@]1(C)O | Not Active | 72 nM | inactive | inactive | inactive | 
C=C(CC[C@@H]1[C@@]2(C)CCC[C@@](C)(CO)[C@@H]2[C@@H](O)C[C@@]1(C)O)[C@@H](O)[C@@H](O)C1OC(=O)C=C1C (stereo in doubt; 23) [listing 2 of 2 here] | Not Active |  |  |  |  | 
CCO[C@H]1O[C@H]2C[C@@](C)(O)[C@H](CC/C(C)=C/[C@H](O)[C@H]3OC(=O)C=C3C)[C@@]3(C)CCC[C@]1(C)[C@H]23 | Not Active | 960 nM | inactive | inactive | inactive | 
CC1=CC(=O)O/C1=C\C=C(/C)CC[C@@H]1[C@@]2(C)CCC[C@@]3(C)C(O)O[C@@H](C[C@@]1(C)O)[C@H]23 (stereo not given in full) | Not Active | 480 nM | inactive | inactive | inactive | 
C=C(CC[C@@H]1[C@@]2(C)CCC[C@@](C)(CO)[C@@H]2[C@@H](O)C[C@@]1(C)O)[C@@H](O)[C@@H](O)C1OC(=O)C=C1C (stereo in doubt; 22) |  |  | inactive | inactive | inactive | 
CC1=CC(=O)O[C@@H]1C/C=C(\C)CC[C@@H]1[C@@]2(C)CCC[C@@](C)(C=O)[C@@H]2[C@@H](O)C[C@@]1(C)O | Not Active | 810 nM | inactive | inactive | inactive | 
CC1=CC(=O)OC1C/C=C(\C)CC[C@@H]1[C@@]2(C)CCC[C@@](C)(C(=O)O)[C@@H]2[C@@H](O)C[C@@]1(C)O (stereo not given in full) | Not Active | 7 nM | inactive | inactive | inactive | 
CC1=CC(=O)O[C@@H]1[C@@H](O)/C=C(\C)CC[C@@H]1[C@@]2(C)CCCC(C)(C)[C@@H]2[C@@H](O)C[C@@]1(C)O | Not Active |  | inactive | inactive | inactive | 
C=C(CC[C@@H]1[C@@]2(C)CCC[C@@](C)(C=O)[C@@H]2[C@@H](O)C[C@@]1(C)O)[C@@H](O)[C@@H](O)C1OC(=O)C=C1C (stereo not given in full) | Not Active |  | inactive | inactive | inactive | 
C=C1C[C@H](O)[C@@H]2[C@](C)(CCC[C@@]2(C)C=O)[C@H]1CC/C(C)=C/[C@H](O)[C@H]1OC(=O)C=C1C | Not Active | 3300 nM | inactive | inactive | inactive | 
CC1=CC(=O)O/C1=C\C=C(/C)CC[C@@H]1[C@@]2(C)CCC[C@@](C)(C=O)[C@@H]2[C@@H](O)C[C@@]1(C)O | Not Active | 200 nM | inactive | inactive | inactive | 
